The source of these data is ChEMBL document CHEMBL1123918, “Thromboxane synthetase inhibitors and antihypertensive agents. 4. N-[(1H-imidazol-1-yl)alkyl] derivatives of quinazoline-2,4(1H,3H)-diones, quinazolin-4(3H)-ones, and 1,2,3-benzotriazin-4(3H)-ones” (J Med Chem, 1987).

The source made the active and inactive calls. No cut-off for these calls is given here.

Assay [1] deals with T1, Thromboxane-A synthase (Rattus norvegicus) (UniProt P49430).
T1 sequence (whole entry): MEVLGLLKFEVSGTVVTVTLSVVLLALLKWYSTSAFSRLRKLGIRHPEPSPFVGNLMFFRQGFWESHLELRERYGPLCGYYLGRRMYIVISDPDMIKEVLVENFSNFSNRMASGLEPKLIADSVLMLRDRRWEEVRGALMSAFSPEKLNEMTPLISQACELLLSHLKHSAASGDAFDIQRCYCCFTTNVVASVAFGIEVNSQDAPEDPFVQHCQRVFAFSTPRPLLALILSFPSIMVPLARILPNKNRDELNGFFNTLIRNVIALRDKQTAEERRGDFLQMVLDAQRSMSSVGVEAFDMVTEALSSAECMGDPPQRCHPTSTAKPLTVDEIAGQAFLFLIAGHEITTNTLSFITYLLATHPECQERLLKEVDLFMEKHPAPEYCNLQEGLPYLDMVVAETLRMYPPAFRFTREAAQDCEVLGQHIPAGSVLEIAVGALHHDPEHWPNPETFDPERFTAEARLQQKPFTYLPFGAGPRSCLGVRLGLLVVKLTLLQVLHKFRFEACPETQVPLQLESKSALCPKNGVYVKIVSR
The assay can be described thus: Tested for antihypertensive activity in spontaneously hypertensive rats at 100 mg/kg peroral dosage for 2 days; I is inactive. Format: functional, organism-based. Set-up: dose 100 mg/kg. Summed up: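 Male 16-week-old Okamoto SHR (mean arterial pressure about 170 mmHg) gavaged with compound suspended in 2% preboiled starch (50 mg/mL) at 100 mg/kg or less, with 0.9% NaCl load 25 mL/kg; identical second dose without saline 24 h later. Mean arterial pressure measured 28 h after first dose; one to three rats per compound.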

For a further assay, the target named is T2, Thromboxane-A synthase (Rattus norvegicus, UniProt P49430).
T2 sequence (P49430 whole entry): T1 sequence (whole entry)
The assay can be described thus: Tested for inhibition of thromboxane synthetase from spontaneously hypertensive rats. The method, boiled down: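 Washed SHR platelets in oxygenated Krebs phosphate buffer pH 7.4 (4.5-6.0 X 10^4 platelets/µL) incubated with vehicle or drug 10 min at 37 °C; stopped with ice and citric acid. TXB2 measured by direct RIA. Percent inhibition is relative to vehicle controls after background subtraction. IC50 is read from a plot of inhibition vs log concentration.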

In assay [2] the test system is Oryctolagus cuniculus. Description: Tested for inhibition of thromboxane formation in rabbit platelets at 2 hr by administration of 0.3 mg/kg intravenous bolus dose. Format: functional. The method, boiled down: (§1)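 Rabbits given compound in 0.9% sterile saline IV, as a bolus or by infusion pump. Blood drawn 5 min predose and at 0.5, 1, 2 and 3 h, then clotted 2 h at 37 °C and held 2 h on ice. Serum mixed with indomethacin, stored at -20 °C, and diluted in pH 7.4 phosphate buffer. TXB2 measured by direct RIA.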

Assay [3] has as its system Oryctolagus cuniculus. Description: Tested for inhibition of thromboxane formation in rabbit platelets at 3 hr by administration of 0.3 mg/kg intravenous bolus dose. The assay is classed as functional. The method, boiled down:
as §1

Another assay is filed under the species Homo sapiens. Description: Tested for inhibition of thromboxane formation in human platelets. The assay is classed as functional. The method, boiled down: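 Platelets from four healthy human volunteers were isolated with a small amount of prostaglandin E1 to prevent aggregation, then treated with compound, standard or vehicle. TXB2 measured by direct RIA. IC50 is read graphically from percent inhibition vs log concentration curves.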

For assay [4], the system named is Oryctolagus cuniculus. The assay can be described thus: Tested for inhibition of thromboxane formation in rabbit platelets at 0.5 hr by administration of 0.5 mg/kg/h perfused dose. The assay is classed as functional. Summed up:
as §1

Assay [5] concerns Oryctolagus cuniculus. Description: Tested for inhibition of thromboxane formation in rabbit platelets at 1.0 hr by administration of 0.1 mg/kg intravenous bolus dose. Format: functional. Summed up: as §1
The subject of assay [6] is Oryctolagus cuniculus. Description: Tested for inhibition of thromboxane formation in rabbit platelets at 1.0 hr by administration of 0.5 mg/kg/h perfused dose. The assay is classed as functional. Summed up:
as §1

Assay [7] concerns Oryctolagus cuniculus. The assay can be described thus: Tested for inhibition of thromboxane formation in rabbit platelets at 2 hr by administration of 0.1 mg/kg intravenous bolus dose. The assay is classed as functional. Summed up:
as §1

Assay [8] deals with Oryctolagus cuniculus. Description: Tested for inhibition of thromboxane formation in rabbit platelets at 3 hr by administration of 0.1 mg/kg intravenous bolus dose. The assay is classed as functional. Summed up: as §1
Assay [9] concerns Oryctolagus cuniculus. Description: Tested for inhibition of thromboxane formation in rabbit platelets at 0.5 hr by administration of 0.3 mg/kg intravenous bolus dose. Format: functional. The method, boiled down: as §1
The test system of assay [10] is Oryctolagus cuniculus. Description: Tested for inhibition of thromboxane formation in rabbit platelets at 1.0 hr by administration of 0.3 mg/kg intravenous bolus dose. The assay is classed as functional. The method, boiled down:
as §1

Assay [11] relates to Oryctolagus cuniculus. Description: Tested for inhibition of thromboxane formation in rabbit platelets at 0.5 hr by administration of 0.1 mg/kg intravenous bolus dose. The assay is classed as functional. The method, boiled down:
as §1

The test system of assay [12] is Oryctolagus cuniculus. The assay can be described thus: Tested for inhibition of thromboxane formation in rabbit platelets at 1.0 hr by administration of 10 mg/kg intravenous bolus dose. Format: functional. Summed up:
as §1

In assay [13] the test system is Oryctolagus cuniculus. Description: Tested for inhibition of thromboxane formation in rabbit platelets at 3 hr by administration of 10 mg/kg intravenous bolus dose. Format: functional. The method, boiled down:
as §1

Turning to `Cc1ccc2[nH]c(=O)n(CCCn3ccnc3)c(=O)c2c1`, the result in assay [1] was inactive. On Thromboxane-A synthase, this compound returned an IC50 of 20 nM.
The matching figures for `CC(Cn1ccnc1)Cn1nnc2ccc(Cl)cc2c1=O` (configuration not stated): “inactive” and 900 nM.
For `Cc1ccc(N)c(C(=O)NCC(C)Cn2ccnc2)c1` (configuration not stated), the outcome in assay [1] was inactive. For the same compound, at Thromboxane-A synthase, the midpoint of inhibition, the IC50, lay at 1300 nM.
The corresponding values for `O=c1[nH]c2cc(Cl)ccc2c(=O)n1CCCn1ccnc1` are “inactive” and 180 nM.
Take `CC(Cn1ccnc1)Cn1nnc2ccc(Br)cc2c1=O` (configuration not stated): in assay [1], the result was inactive. Further, the IC50 at Thromboxane-A synthase was found to be 1700 nM.
The corresponding values for `CC(CNC(=O)c1ccccc1N)Cn1ccnc1` (configuration not stated) are “inactive” and 2500 nM.
As for `CC(CNC(=O)c1cc(Br)ccc1N)Cn1ccnc1` (configuration not stated), in assay [1], the result was inactive. The compound further came in with an IC50 at Thromboxane-A synthase of 290 nM.
For the compound `CC(Cn1ccnc1)Cn1c(=O)[nH]c2cc(Cl)ccc2c1=O` (configuration not stated), the inhibition in vivo at 0.3 mg/kg in the assay with Oryctolagus cuniculus [2] was 60.8%; with Oryctolagus cuniculus [3], 53.1%; with Oryctolagus cuniculus [9], 88.9%; with Oryctolagus cuniculus [10] it was 82.8%. The midpoint of inhibition in the assay filed under Homo sapiens, the IC50, lay at 21.2 nM. In the assay on Oryctolagus cuniculus [4], the inhibition in vivo at 0.5 mg/kg/h was found to be 95.9%. Besides, the inhibition in vivo at 0.1 mg/kg in the assay on Oryctolagus cuniculus [5] worked out at 62.8%; with Oryctolagus cuniculus [7], 39.5%; with Oryctolagus cuniculus [8] it was 46.2%; with Oryctolagus cuniculus [11] it was 73.6%. Also, testing at 0.5 mg/kg in the assay with Oryctolagus cuniculus [6] gave an inhibition in vivo of 98.1%.
Turning to `CC(Cn1ccnc1)Cn1c(=O)[nH]c2c(Cl)cccc2c1=O` (configuration not stated), the outcome in [1] was inactive. This compound also registered an IC50 at Thromboxane-A synthase of 10 nM.
The matching figures for `Cc1ccc(N)c(C(=O)NCCCCn2ccnc2)c1`: “inactive” and 340 nM.
The corresponding values for `O=c1[nH]c2ccc(Cl)cc2c(=O)n1CCCCCCCCCCn1ccnc1` are “inactive” and 7 nM.
Take `O=C(O)c1ccc(OCCn2ccnc2)cc1` [DAZOXIBEN]: in assay [1], the result was inactive. Further, the inhibition in vivo at 10 mg/kg was determined as 94.7% in the assay on Oryctolagus cuniculus [12] and 74.5% in the assay on Oryctolagus cuniculus [13]. Further, the inhibition in vivo at 0.3 mg/kg was determined as 13.6% in the assay on Oryctolagus cuniculus [2], 22.8% with Oryctolagus cuniculus [3], 45.9% in the assay on Oryctolagus cuniculus [9] and 30.1% with Oryctolagus cuniculus [10]. This compound displayed an IC50 in the assay listed under Homo sapiens of 5030 nM.
Turning to `CC(Cn1ccnc1)Cn1cnc2ccc(Cl)cc2c1=O` (configuration not stated), the result in assay [1] was inactive. The compound further came in with an IC50 on Thromboxane-A synthase of 90 nM.
The matching figures for `O=c1[nH]c2ccccc2c(=O)n1CCCn1ccnc1`: “inactive” and 600 nM.
The corresponding values for `Cc1ccc2[nH]c(=O)n(CC(C)Cn3ccnc3)c(=O)c2c1` (configuration not stated) are “inactive” and 3 nM.
The matching figures for `O=c1[nH]c2ccc(Br)cc2c(=O)n1CCCn1ccnc1`: “inactive” and 100 nM.
